This note sets out measurements from ChEMBL document CHEMBL4513216, “Probing the Open Global Health Chemical Diversity Library for Multistage-Active Starting Points for Next-Generation Antimalarials” (ACS Infect Dis, 2020).

The nature of this data set: Toxicity liver stage against HepG2, at 10uM. In kind it is cell-based. Also noted: test concentration 10 uM, cell line HepG2-A16-CD81EGFP. The settings on record: human, HepG2-A16-CD81EGFP cells; read-out: INHIBITION
Summed up: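 Uninfected HepG2-A16-CD81EGFP cells, 3 × 10^3 per well, 1536-well, plated on prespotted compound at 10 μM final, parasite-free screening media added to match infected plates; puromycin 10 μM positive, DMSO 0.5% negative; run in parallel with 48 h PbLuc assay at 37 °C, 5% CO2; viability by CellTiter-Glo luminescence, normalized to controls.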

As for `O=C(c1cccs1)N1CC[C@@H](N2CCOCC2)[C@@H]1Cc1ccccc1`, the cytotoxicity at 10 µM was -81.6%.

`c1ccc(-n2nnnc2CNCC2CCCN2c2cccnn2)cc1` (stereo unspecified): the cytotoxicity at 10 µM is -4.14%.

On to `O=C(NCCN1CCCCCC1=O)NCc1ccc(Cl)s1`, for which the cytotoxicity at 10 µM was -1.08%.

On to `CCOCc1nn(C)c2c1CN(Cc1cccs1)CC2`, for which the cytotoxicity at 10 µM was -101%.

With `Cn1cc2c(n1)C(CNC1CCOCC1)OCC2` (stereo unspecified), the cytotoxicity at 10 µM came out at 9.31%.

As to `COc1cc(N2C[C@@H]3COC[C@]3(C(=O)NC3CC(F)(F)C3)C2)ncn1`, the cytotoxicity at 10 µM was 14.7%.

As to `Cc1ccccc1OC1CCN(CC(=O)Nc2cn(C)nc2C)CC1`, the cytotoxicity at 10 µM was -0.0825%.

As for `Clc1ccccc1CCN1CCN(c2ccc3nncn3n2)CC1`, the cytotoxicity at 10 µM was 1.78%.

Consider `O=C(c1cccc(O)c1)N1CCN(Cc2nnc(C3CCC3)o2)CC1`, for which the cytotoxicity at 10 µM was -8.52%.

`NC(=O)C1CN(C(=O)NCC2(c3ccc(F)cc3)CCC2)CCO1` (stereo unspecified): the cytotoxicity at 10 µM was -5.07%.

For `Cn1c(N)c2c(=O)n(C)c(-c3ccc(Cl)cc3)cc2c(C#N)c1=O`, the cytotoxicity at 10 µM is -8.91%.

In the case of `Clc1ccccc1CCn1ccnc1-c1cn(C2CCNCC2)nn1`, the cytotoxicity at 10 µM turned out to be 0.33%.

For `CCCNC(c1ccc(F)cc1)c1cccnc1` (stereo unspecified), the cytotoxicity at 10 µM came out at 3.41%.

On to `CN(C)c1nc2n(c(=O)n1)CCN2C(=O)Nc1ccc(Cl)c(Cl)c1`, for which the cytotoxicity at 10 µM is 9.76%.

In the case of `Cc1ccc(CN(C)C(=O)CN2CCCCC2Cn2cncn2)cc1` (stereo unspecified), the cytotoxicity at 10 µM was 17.7%.

On to `Cc1ncccc1NC(=O)[C@@H]1CC[C@@H]2[C@@H](CCN2Cc2cnn(C)c2)O1`, for which the cytotoxicity at 10 µM is -0.335%.

`Cn1nc(C2CCCN(Cc3cc(F)cc(F)c3)C2)c2nccnc21` (stereo unspecified): the cytotoxicity at 10 µM was -16.3%.

For `N#Cc1cccnc1NCCNC(=O)N1CCCC(C(F)(F)F)C1` (stereo unspecified), the cytotoxicity at 10 µM is -3.76%.

For the compound `O=C(NCc1ccco1)c1ccc(N2CCOCC2)cc1`, the cytotoxicity at 10 µM was 4.31%.

With `Cn1cc(CN2C[C@H](N3CCOCC3)[C@@H]3OCCC[C@@H]32)cn1`, the cytotoxicity at 10 µM is 5.02%.

For the compound `Cc1nn(C)c(N(C)C)c1CNCc1cccc(CN(C)C(C)C)c1`, the cytotoxicity at 10 µM came to 11.4%.

Consider `Cc1ccsc1CN(Cc1cccnc1)C1CC(C)(C)NC(C)(C)C1`, for which the cytotoxicity at 10 µM is -10.7%.

For the compound `COCCNC(=O)N1CCCC(COc2ccccc2)C1` (stereo unspecified), the cytotoxicity at 10 µM was found to be 0.186%.

With `CCn1ncc(CN2CCc3nc(-c4cccnc4)nc(O)c3C2)c1C`, the cytotoxicity at 10 µM was -23.7%.

As to `Cc1cc2nc(C(C)C)cc(NCCc3ccncc3)n2n1`, the cytotoxicity at 10 µM was -1.18%.

In the case of `Cc1ncoc1C(=O)N1CCOC(CCCC(C)C)C1` (stereo unspecified), the cytotoxicity at 10 µM was found to be 8.29%.

Consider `Cc1cccc(-n2cnnc2CCCN2CCOCC2)c1`, for which the cytotoxicity at 10 µM was -2.42%.

For `CS(=O)(=O)NCc1cc(=O)n2c(n1)CN(Cc1ccco1)CCC2`, the cytotoxicity at 10 µM is 7.25%.

For the compound `Cn1ccnc1CN1CCC2(CC1)CC(NC(=O)c1ccccn1)CO2` (stereo unspecified), the cytotoxicity at 10 µM is -2.05%.

In the case of `CN(Cc1nc(-c2cccs2)no1)Cc1nc2c(s1)CCCC2`, the cytotoxicity at 10 µM was 3.01%.

Turning to `Cc1nc(CNC(=O)C(C)Oc2ccccc2F)no1` (stereo unspecified), the cytotoxicity at 10 µM came out at 5.43%.

Regarding `CCCn1nc2c(cc1=O)CN(CCS(C)(=O)=O)CC2`, the cytotoxicity at 10 µM is -8.87%.

For `Cc1cc(C(=O)N2C[C@@H]3CC[C@H]2CN(Cc2ccccn2)C3)nc(N)n1`, the cytotoxicity at 10 µM was -0.0925%.

Turning to `CCN1CCc2[nH]nc(C(=O)N3CCCC3C)c2C1` (stereo unspecified), the cytotoxicity at 10 µM was -4.9%.

In the case of `O=C1NCC(c2ccc(Cl)cc2)Cc2[nH]c(CCN3CCOCC3)nc21` (stereo unspecified), the cytotoxicity at 10 µM is -5.68%.

On to `CC1=Nc2c(c(=O)[nH]n2C(C)C)C(c2cccs2)S1` (stereo unspecified), for which the cytotoxicity at 10 µM was determined as 3.67%.

With `c1csc(CN2CC[C@H]3O[C@@H](COCC4CC4)CC[C@H]32)c1`, the cytotoxicity at 10 µM was -74.8%.

For the compound `CCOC(=O)CC(c1ccc(OC)cc1)c1c(O)n[nH]c1C` (stereo unspecified), the cytotoxicity at 10 µM is -0.244%.

For `c1csc(CN2C[C@@H]3OCCN(CC4CCCO4)[C@@H]3C2)c1` (stereo partly specified), the cytotoxicity at 10 µM was -6.31%.

Consider `COCCN(C)C[C@H]1CC[C@@H](Cc2ccc3c(cnn3C)c2)O1`, for which the cytotoxicity at 10 µM was 0.255%.

With `COc1cc(C)nc(N2CCN(C(=O)CCn3cc(C)cn3)CC2)n1`, the cytotoxicity at 10 µM was -3.56%.

As for `O=C(NCc1ccc(Cl)cc1)[C@@H]1Cc2[nH]cnc2CN1CC1CC1`, the cytotoxicity at 10 µM is 3.67%.

As for `Cn1cc(C2COC3(CCN(C(=O)c4cccc(O)c4)CC3)C2)cn1` (stereo unspecified), the cytotoxicity at 10 µM was -73.3%.

Consider `COc1ccc2[nH]nc(CN3CCC(C(C)N4CCCC4)CC3)c2c1` (stereo unspecified), for which the cytotoxicity at 10 µM was -4.13%.

Regarding `CCS(=O)(=O)N1Cc2ncn(C)c2C(COCC2CCOCC2)C1` (stereo unspecified), the cytotoxicity at 10 µM is -72.6%.

Regarding `O=C(c1ccc(F)c(F)c1)N1CCC[C@]2(C[C@@H](OCC3CC3)CO2)C1`, the cytotoxicity at 10 µM is -70.1%.

For the compound `CN(Cc1nc(C2CC2)no1)C(=O)C1COc2ccccc2C1` (stereo unspecified), the cytotoxicity at 10 µM was -0.509%.

For `O=C(c1ccccn1)N1C[C@@H](OCc2cccnc2)[C@H]2OCCC[C@@H]21`, the cytotoxicity at 10 µM was -0.187%.

For `CCc1[nH]c2ccc(CNc3cncc(C(=O)N(C)C)n3)cc2c1C`, the cytotoxicity at 10 µM was found to be 7.59%.

With `Cc1cnn(CCNCc2ccc(F)cc2Cl)c1`, the cytotoxicity at 10 µM is -5.16%.

Consider `COCCn1cnnc1Cn1ccnc1-c1ccccc1C`, for which the cytotoxicity at 10 µM is -7.58%.

For `CCn1nc2c(cc1=O)CN(CCCOc1ccc(C#N)cc1)CC2`, the cytotoxicity at 10 µM came to 14%.

As for `O=C1COC2(CCN(Cc3ccoc3)CC2)CN1CCn1cccn1`, the cytotoxicity at 10 µM turned out to be 6.95%.

As for `CCN(C)Cc1cccc(CNC(=O)NCCc2ccccn2)c1`, the cytotoxicity at 10 µM turned out to be 2.8%.

`CCc1noc(CN2CCN(C(=O)c3ccccn3)CC2)n1`: the cytotoxicity at 10 µM is -0.775%.

As to `Cc1ncc2c(n1)CN(CCOCC(F)(F)F)CC2`, the cytotoxicity at 10 µM is -0.598%.

With `CN1CC(=O)N(c2ccccc2)CC12CCN(C(=O)c1cnccn1)C2` (stereo unspecified), the cytotoxicity at 10 µM was 9.91%.

Turning to `Cc1nc(N2CCCC2)ncc1-c1cc(O)nc(NCC2CCCO2)n1` (stereo unspecified), the cytotoxicity at 10 µM turned out to be 0.723%.

For `COCCN(C)C(=O)Nc1ccc(C(=O)NCCC(=O)OC)cc1`, the cytotoxicity at 10 µM was determined as 7.2%.

Take `CCOc1ccc(CN2C(=O)CC(C)(C(C)C)C2=O)nc1` (stereo unspecified): the cytotoxicity at 10 µM is -5.51%.

For `CCC(CC)(CNC(=O)OC(C)(C)C)NC(=O)C1CCCO1` (stereo unspecified), the cytotoxicity at 10 µM is 1.41%.

For `CN(Cc1nnc(C2CC2)n1C)C1CCN(CCc2cnn(C)c2)C1` (stereo unspecified), the cytotoxicity at 10 µM was -4.02%.

For `Cc1ccc(S(=O)(=O)N2CCC(Cn3cc(C(C)(C)N)nn3)CC2)s1`, the cytotoxicity at 10 µM worked out at 6.74%.

Turning to `Cc1csc(N2CCCN(C3Cc4ccccc4C3)CC2)n1`, the cytotoxicity at 10 µM turned out to be 10.3%.

Consider `O=C(Cc1cccs1)N1CCOCC1c1ccccc1` (stereo unspecified), for which the cytotoxicity at 10 µM was -6.73%.

Take `Cc1ccc(NC2CCN(C(=O)c3ccc(F)cc3Cl)CC2)nn1`: the cytotoxicity at 10 µM is -14.1%.

Regarding `Cc1ccc(CN2CCC3(CCC3NC(=O)c3ccn(C)c3)CC2)s1` (stereo unspecified), the cytotoxicity at 10 µM was -151%.

As for `O=C(NC1CCCC1)[C@H]1CC[C@@H]2[C@@H](CCN2c2ncc(F)cn2)O1`, the cytotoxicity at 10 µM stood at 0.441%.

`c1ccc(NCc2ccc(Cn3ccnc3)cc2)nc1`: the cytotoxicity at 10 µM was determined as 70.9%.

For `Cc1c(CCC(=O)N2CCOC(c3cnccn3)C2)cnn1C` (stereo unspecified), the cytotoxicity at 10 µM was -1.87%.

In the case of `COCc1cn(C2CCN(C(=O)Cc3ccsc3)CC2)nn1`, the cytotoxicity at 10 µM was -4.2%.

Consider `CCOC(=O)CSc1nnc([C@@H](N)C(C)C)o1`, for which the cytotoxicity at 10 µM was determined as 0.979%.

For `Cc1cnc(C(C)(C)NC(=O)NCc2cccnc2OC(C)C)s1`, the cytotoxicity at 10 µM is 8.46%.

As to `Cc1nc(-c2cccc(N3CCC(N[C@@H]4CCOC4)CC3)c2)cs1`, the cytotoxicity at 10 µM was -8.16%.

For the compound `Cc1nc2n(n1)CC(Nc1cc(C(F)(F)F)nc3ncnn13)CC2` (stereo unspecified), the cytotoxicity at 10 µM was -1.27%.

For `CC(C)(C)c1cn2nc(N3CCCC3Cn3cccn3)sc2n1` (stereo unspecified), the cytotoxicity at 10 µM is -23.8%.

As to `Cn1cncc1-c1nnc([C@H]2CCN(C3CCOCC3)C2)o1`, the cytotoxicity at 10 µM is -3.46%.

As for `Cc1cc(F)ccc1CCNC(=O)NCC(C)N1CCOCC1` (stereo unspecified), the cytotoxicity at 10 µM is -1.35%.

With `Cc1csc(C(Cc2cccs2)NCc2cc3c(cc2C)OCO3)n1` (stereo unspecified), the cytotoxicity at 10 µM is -8.9%.

Take `CN(Cc1ccc(Cl)c(F)c1)C(=O)CCc1ccncc1`: the cytotoxicity at 10 µM was 3.31%.

On to `O=C(Nc1cc(-c2ccncc2)no1)C1CC1`, for which the cytotoxicity at 10 µM was -4.18%.

For the compound `COc1nn(C)c2c1CCCN(C(=O)c1cccc3cccnc13)C2`, the cytotoxicity at 10 µM is -104%.

As to `Cc1n[nH]c(C)c1CC(=O)N1CCC2(CC1)CN(C)CCN2C`, the cytotoxicity at 10 µM amounted to 1.73%.

`CC(=O)N1CCCn2c(nc(CNS(=O)(=O)C3CC3)cc2=O)C1`: the cytotoxicity at 10 µM was 2.71%.

On to `CCCn1nc(C)c(CNC(=O)c2snnc2C)c1C`, for which the cytotoxicity at 10 µM was -15.5%.

Take `CCCNc1nc(CS(=O)(=O)c2ccccc2)cs1`: the cytotoxicity at 10 µM was found to be 0.939%.

On to `C=C(C)CN1CCC(Nc2nc(C)ns2)CC1`, for which the cytotoxicity at 10 µM is -8.39%.

Regarding `CCOC1CCN(C(=O)c2cc(-c3ccc(Cl)cc3)on2)CC1`, the cytotoxicity at 10 µM is -5.08%.

As to `CCc1cc(NC2CCS(=O)(=O)C2)nc(N2CCCCC2)n1` (stereo unspecified), the cytotoxicity at 10 µM is -3.15%.

Turning to `Cc1nc(CSCCC(=O)NCc2ccc(-n3cncn3)nc2)cs1`, the cytotoxicity at 10 µM is -27.2%.

As for `OCC1CCCN1c1cc(NCCc2ccsc2)ncn1` (stereo unspecified), the cytotoxicity at 10 µM was 8.51%.

Take `Cc1nc(CN2C[C@@H]3CN(C(=O)c4ccoc4C)C[C@@H]3C2=O)cs1`: the cytotoxicity at 10 µM was -76.8%.

`Cc1noc(C)c1CN1CCn2cc(CNc3ccccn3)nc2C1`: the cytotoxicity at 10 µM was -1.38%.

For `Cc1nc(N2CCOCC2)nc2c1COCC21CCN(CC2CC2)C1` (stereo unspecified), the cytotoxicity at 10 µM is -116%.

Consider `CC(C)c1cc(NC(=O)CN2CCn3c(nnc3C3CC3)C2)on1`, for which the cytotoxicity at 10 µM is -14.1%.

For `CC(C)N1CC[C@H](c2nnc(Cc3c[nH]c4ccccc34)o2)C1`, the cytotoxicity at 10 µM was -9.04%.
